High-throughput results: PubChem BioAssay, several laboratories
Only some compounds are listed: those with a hit (about 4.8% of all), similar ones and a draw of the others.
Beta apoptosis – beta cell apoptosis inhibition; INS-1E cytokine-induced death, ATP luminescence, 48 h; percent of positive-control rescue, neutral wells zero; protection from apoptosis, % (no concentration beside the values); hit rate 0.8% among 300,000; AID 435005;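 active = Every replicate reaches about 75%, or at least half do and their mean reaches it too, limit read from the data; inconclusive = At least half of replicates reach the limit but their mean does not; inactive = Under half of replicates reach the limit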;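 also: 0% = cytokine-treated negative control wells and 100% = positive control rescue; higher means more ATP so stronger rescue from cytokine killing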
CSC inhib – cancer stem cell inhibition; inhibition, % at 7.5 µM; AID 2717; hit rate 1.1% among 300,000; cancer stem cell-like cells viability, luminescence; in the data active = inhibition above about 75%; inconclusive = no clear call, values can overlap the other calls; tested in HMLE shEcad cells
SKKanGAS inh – inhibitors of SKKanGAS S. pyogenes growth in kanamycin (SK-promoter or general growth effect) | BacTiter-Glo, 6 h | inhibition, % at 7.5 µM | hit rate 1.3% among 300,000 | AID 1662;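 active = mean replicate score, as percent of positive control median, at least 50; inconclusive = mean below 50 but one replicate at or above 50; inactive = mean and every replicate below 50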;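 also: strain carries kanamycin resistance gene driven by streptokinase promoter and grows in 40 µg/ml kanamycin; loss of luminescence reflects streptokinase promoter inhibition or plain growth inhibition; 0% = median of DMSO wells and 100% = positive control at its reference dose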
CHOP UPR activ – activators of apoptotic arm of unfolded protein response (CHOP); hit rate 0.34% among 330,000; activation, % at 10 µM; CHO-CHOP luciferase reporter, UPR activation, luminescence; percent of tunicamycin response over DMSO baseline;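 active = at 10 µM dose, activation of 40% or more, normalized to positive control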;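 also: 100% = tunicamycin at 10 µg/mL and 0% = DMSO alone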
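Test system: CHO-CHOP cells, stable luciferase reporter of PERK-eIF2a-CHOP signalling | Quantity: 500 CHO-CHOP cells per well | Buffer or medium: F12 plus 10% serum | Compound dosing: 10 µM single point, 0.5% DMSO | Schedule: 6 h compound treatment, 37 °C | Signal: Luciferase luminescence | Control set: Tunicamycin high control, DMSO low control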
Mdm2 MdmX PPI – human Mdm2/MdmX binding inhibition. inhibition, % at 8 µM. SaOS-2 split-luciferase Mdm2/MdmX complementation, luminescence. O15151+Q00987. hit rate 3% among 330,000;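 active = inhibition of at least 50% at 8 µM in the primary screen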
Target sequence (O15151 whole entry, looked up): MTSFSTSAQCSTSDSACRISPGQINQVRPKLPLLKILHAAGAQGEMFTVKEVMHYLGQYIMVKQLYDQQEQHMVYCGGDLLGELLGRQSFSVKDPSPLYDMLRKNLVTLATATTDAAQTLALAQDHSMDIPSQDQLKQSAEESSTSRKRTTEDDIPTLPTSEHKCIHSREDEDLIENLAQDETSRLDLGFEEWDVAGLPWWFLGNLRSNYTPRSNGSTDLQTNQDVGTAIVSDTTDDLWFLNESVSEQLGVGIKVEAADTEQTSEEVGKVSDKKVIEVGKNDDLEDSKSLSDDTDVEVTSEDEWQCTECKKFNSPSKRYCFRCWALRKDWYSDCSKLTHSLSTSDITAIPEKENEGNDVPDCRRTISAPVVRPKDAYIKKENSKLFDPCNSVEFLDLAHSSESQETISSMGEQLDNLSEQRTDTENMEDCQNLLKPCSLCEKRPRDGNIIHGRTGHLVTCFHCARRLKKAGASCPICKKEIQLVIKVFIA
Target sequence (Q00987 whole entry, looked up): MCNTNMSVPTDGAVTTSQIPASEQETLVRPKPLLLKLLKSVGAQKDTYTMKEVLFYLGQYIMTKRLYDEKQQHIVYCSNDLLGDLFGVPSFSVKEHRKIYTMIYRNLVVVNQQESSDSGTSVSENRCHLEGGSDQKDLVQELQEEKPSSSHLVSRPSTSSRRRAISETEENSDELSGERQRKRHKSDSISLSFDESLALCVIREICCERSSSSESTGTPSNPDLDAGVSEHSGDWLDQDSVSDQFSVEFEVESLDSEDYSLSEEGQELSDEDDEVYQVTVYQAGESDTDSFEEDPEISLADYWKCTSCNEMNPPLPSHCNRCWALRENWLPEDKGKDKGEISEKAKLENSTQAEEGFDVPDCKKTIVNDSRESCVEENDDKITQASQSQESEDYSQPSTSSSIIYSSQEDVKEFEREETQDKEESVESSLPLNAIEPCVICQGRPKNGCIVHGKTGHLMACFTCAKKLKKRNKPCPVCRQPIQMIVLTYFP
XBP1 UPR activ – activators of adaptive arm of unfolded protein response (XBP1); CHO-XBP1 luciferase reporter, IRE1-XBP1 UPR activation, luminescence; percent of tunicamycin response, DMSO as zero; activation, % at 20 µM; hit rate 0.33% among 330,000; AID 463104;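 active = versus positive control, 20 µM dose yields 30% or more activation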;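 also: 100% = tunicamycin at 10 µg/mL and 0% = DMSO only wells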
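Material: CHO cell line with stable XBP1 luciferase reporter; buffer or medium: F12 medium containing 10% fetal bovine serum; compound: single point, 20 µM final compound, 1% DMSO; incubation: 6 h treatment, 37 °C; measured by: glow luminescence from Steady-Glo reagent; evaluation: activation, % of tunicamycin; control set: tunicamycin high, DMSO low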
* hit, by the source's call; u = inconclusive; x = no result given.

SMILES	Beta apoptosis	CSC inhib	SKKanGAS inh	CHOP UPR activ	Mdm2 MdmX PPI	XBP1 UPR activ
COc1cc(/C=C2\SC(=O)N(CC(=O)Nc3ccccc3F)C2=O)cc(Cl)c1O	12	25	16	4	10	-4
CCCCCCCCNc1ncnc2ccccc12	101*	43	-2	8	15	-4
CC(=O)N1CCN(S(=O)(=O)c2cccc(C(=O)NNC(=O)Cn3nc(C)cc3C)c2)CC1	-7	x	x	-2	-18	-3
C=CCNC(=O)/C(C#N)=C/c1c(N2CCN(c3ccc(OC)cc3)CC2)nc2c(C)cccn2c1=O	1	-9	16	0	28	-4
CCn1nc(C)cc1C(=O)Sc1ccc(Cl)cc1Cl	-16	4	14	2	-15	-2
Cc1[nH]n(-c2ccccc2)c(=O)c1/C=N\NC(=O)C1COc2ccccc2O1 (stereo not given)	78*	8	65*	1	8	-3
Cc1cc(C)c[n+](C(C)C(=O)c2ccc(-c3ccccc3)cc2)c1 (stereo not given)	93*	28	-8	2	15	-3
CCCCOc1ccc(C(=O)Nc2ccc3c(c2)OCO3)cc1	1	93*	2	3	-42	2
O=c1c2cc(N3CCOCC3)ccc2[nH]c(=S)n1CCc1ccccc1	0	45	84*	5	-19	4
CC(=O)N1CCc2cc(S(=O)(=O)N3CCc4ccccc43)ccc21	x	1	52*	-1	0	-4
COc1ccc(C(=O)NCCS(=O)(=O)N2CCc3ccccc3C2)cc1OC	-1	x	-3	2	16	-1
Cc1ccc(S(=O)(=O)/N=C2\C(=O)c3ccccc3C([O-])=C2n2cc[n+](CCC(C)C)c2)cc1	90*	16	30	-1	21	0
Cc1ccc2c(c1)S/C(=C/c1ccc[n+](CCO)c1)N2C	99*	-21	11	-1	36	-2
CC(C)(C)c1cc(C(=O)NNc2cccc(Cl)c2)n(Cc2ccccc2)n1	23	128*	32	2	17	-3
O=C(NCCCNC(=O)c1ccccn1)c1ccc(Cl)cc1	-3	-2	0	2	-3	3
CN1/C(=C\C=C2/SC(=S)NC2=O)C(C)(C)c2ccccc21	99*	43	32	-2	22	2
c1ccc(-c2noc(-c3ccccc3-c3ccccc3)n2)cc1	1	9	75*	1	11	-1
COCC(C)NC(=O)NC1(C(F)(F)F)Oc2ccc(Cl)cc2O1 (stereo not given)	1	80*	1	2	3	6
COc1ccccc1NC(=O)CSc1nnc(-c2ccoc2C)n1C	-8	x	-7	-3	8	0
CC(C)CC(=O)Nc1ccc(C(=O)NNC(=S)NC(=O)C2CCCCC2)cc1	13	0	93*	-1	47	3
COC(=O)[C@H](Cc1ccccc1)N(Cc1ccccc1)S(=O)(=O)N(Cc1ccccc1)[C@@H](Cc1ccccc1)C(=O)OC	119*	-1	x	7	40	-4
Cc1ccccc1OCCCCn1cnc2ccccc21	103*	4	x	6	12	10
CN1CCN(c2nc(-c3cccc([N+](=O)[O-])c3)nc3ccccc23)CC1	0	5	2	-1	18	0
O=C(CCN1C(=O)[C@@H]2Cc3ccccc3CN2C1=O)NCc1ccc(Cl)cc1	-1	-7	-5	2	12	1
O=C(Nc1ccn(Cc2c(F)c(F)cc(F)c2F)n1)c1ccc(COc2ccc(Cl)cc2Cl)o1	-4	15	50*	2	9	0
SMILES	Beta apoptosis	CSC inhib	SKKanGAS inh	CHOP UPR activ	Mdm2 MdmX PPI	XBP1 UPR activ
COC(=O)C1(C(C[N+](=O)[O-])c2ccc(C)cc2)C(=O)NCC1c1ccco1 (stereo not given)	-6	-20	64*	0	14	0
COCCNc1nc2c(-c3cccc(C(F)(F)F)c3)nnn2c2ccccc12	1	-1	1	2	40	-3
CCN1CCN(C(=O)c2ccc(CSc3ccc(C)cc3)cc2)CC1	-18	155*	11	0	5	1
COc1ccc(-c2cn(-c3ccc(C)c(C)c3)c(=S)[nH]2)cc1OC	-2	2	32	-2	13	-2
O=C(O)C(c1ccccc1)N1C(=O)/C(=C\c2ccc(-c3ccc(Br)cc3)o2)SC1=S (stereo not given)	x	x	109*	0	9	-5
O=C(CN(c1ccc(Cl)cc1)S(=O)(=O)c1ccc(Cl)c([N+](=O)[O-])c1)NCCc1ccc(F)cc1	3	82*	-6	26	9	-1
O=C(O)c1ccccc1C(=O)Nc1ccc(Nc2ccc([N+](=O)[O-])cc2[N+](=O)[O-])cc1	1	-11	4	1	20	-4
Clc1ccc(N/N=C/c2cccnc2)cc1	-3	85*	-4	1	-3	2
Cc1cc(N2CCN(C(c3ccccc3)c3ccccc3)CC2)n2ncnc2n1	x	-10	2	1	-25	0
C(=N\NC(=Nc1ccccc1)c1ccccn1)/c1ccccn1	-5	31	1	5	-17	-2
COc1ccc(NC(=O)c2c(N)no[n+]2[O-])c(OC)c1	-5	8	5	2	4	1
CC1CCCCC1NC(=O)/C(C#N)=C/c1ccccc1F (stereo not given)	6	81*	9	12	27	15
S=c1[nH]nc(-c2ccc(Cl)cc2)n1Cc1ccccc1	-5	-4	-9	0	3	-3
CC(=O)N1c2ccc(S(=O)(=O)N3CCC(C(=O)N4CCN(c5cccc(C(F)(F)F)c5)CC4)CC3)cc2CC1C (stereo not given)	92*	8	14	11	26	-3
O=C(CCN1C(=O)/C(=C/c2ccc(F)cc2)SC1=S)NNC(=O)c1ccncc1	-3	2	-2	-1	20	-2
COc1ccc(OC)c(NC(=O)CSc2nnc(CNC(=O)c3cccs3)o2)c1	-5	-11	-5	1	9	-9
CCCOc1ccc2cc(C(=O)NCc3ccccc3)c(=O)oc2c1	-5	2	-7	4	-19	6
COc1cccc(C(=O)Nc2cccc(-c3nnc(-c4ccccc4)o3)c2)c1	3	26	u	3	42	2
Cc1ccc(C)c(N2N=C(C(=O)OCc3nnc(-c4ccccc4)o3)CCC2=O)c1	-4	5	-11	0	-3	-2
O=C(O)C(c1ccccc1)N1C(=O)/C(=C\c2ccc(-c3ccccc3Cl)o2)SC1=S (stereo not given)	x	x	102*	2	0	3
O=C1N[C@@H](Cc2ccccc2)COC(=O)[C@H](Cc2ccc(F)cc2)CC/C=C/C[C@@H]1CC(=O)N(CCO)Cc1ccccc1	-4	x	x	2	25	-2
